Results taken from ChEMBL document CHEMBL1149790, “Synthesis of some novel thiourea derivatives obtained from 5-[(4-aminophenoxy)methyl]-4-alkyl/aryl-2,4-dihydro-3H-1,2,4-triazole-3-thiones and evaluation as antiviral/anti-HIV and anti-tuberculosis agents” (Eur J Med Chem, 2008).
≈ marks a conversion by molar mass, not a printed value. Calls of active or inactive are those of the source. The calls are words filed in the database; no cut-off is given here.

Tests used:
[1] = tested on: Human immunodeficiency virus 1; experiment: Antiviral activity against HIV1 3B in human MT4 cells assessed as protection against virus-induced cytopathogenicity by MTT assay; format: functional, organism-based; set-up: Activity: concentration or dose not given beside the values; conditions: for IC50: Human immunodeficiency virus 1, 3B, MT4
Outline: (§1)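 MT-4 cells at 6 × 10⁵ cells/ml infected with HIV-1 IIIB or HIV-2 ROD at 100–300 CCID50; compounds in serial five-fold dilutions, triplicate mock- and virus-infected wells. MTT viability read at 540 and 690 nm after 5 days, median OD of three wells; EC50 = 50% protection from viral cytopathic effect.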

[2] = tested on: Human immunodeficiency virus 2; experiment: Antiviral activity against HIV2 ROD in human MT4 cells assessed as protection against virus-induced cytopathogenicity by MTT assay; format: functional, organism-based; set-up: Activity: concentration or dose not given beside the values; conditions: for IC50: Human immunodeficiency virus 2, ROD, MT4; outline: as §1
[3] = Cytotoxicity against human MT4 cells by MTT assay; format: cell-based
Outline: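 Mock-infected MT-4 cells (6 × 10⁵ cells/ml) with serial five-fold compound dilutions in triplicate; MTT reduction read at 540 and 690 nm after 5 days, median OD of three wells; CC50 = concentration reducing OD540 of mock-infected control by 50%.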

[4] = Cytotoxicity against human HeLa cells; format: cell-based
Outline: (§2)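 Uninfected cell cultures exposed to test compounds alongside antiviral assays; minimum cytotoxic concentration (MCC) = concentration causing a microscopically detectable alteration of cell morphology.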

[5] = tested on: Vesicular stomatitis virus; experiment: Antiviral activity against vesicular stomatitis virus in human HeLa cells assessed as inhibition of virus-induced cytopathogenicity; format: functional
Outline: (§3)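 Confluent cell monolayers (E6SM, HEL, HeLa or Vero, per line) inoculated with 100 CCID50 virus; 1 h adsorption, residual virus removed, then incubated with compound at 400, 200, 100 … µg/ml. Cytopathicity scored once complete in untreated virus controls; MIC = concentration inhibiting virus-induced cytopathicity.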

Coxsackievirus B4 [6] = experiment: Antiviral activity against Coxsackie virus B4 in human HeLa cells assessed as inhibition of virus-induced cytopathogenicity; format: functional; conditions: Enterovirus B; outline: as §3
[7] = tested on: Respiratory syncytial virus; experiment: Antiviral activity against respiratory syncytial virus in human HeLa cells assessed as inhibition of virus-induced cytopathogenicity; format: functional; outline: as §3
[8] = Cytotoxicity against human E6SM cells; format: cell-based; conditions: E6SM cells; outline: as §2
[9] = Cytotoxicity against human HEL cells assessed as alteration of cell morphology; format: cell-based; outline: as §2
Human alphaherpesvirus 1 [10] = experiment: Antiviral activity against HSV1 KOS in human E6SM cells assessed as reduction of virus-induced cytopathogenicity; format: functional; conditions: Human alphaherpesvirus 1, KOS; outline: as §3
Human alphaherpesvirus 1 [11] = experiment: Antiviral activity against HSV1 KOS in human HEL cells assessed as reduction of virus-induced cytopathogenicity; format: functional; conditions: Human alphaherpesvirus 1, KOS; outline: as §3
Human alphaherpesvirus 2 [12] = experiment: Antiviral activity against HSV2 G in human E6SM cells assessed as reduction of virus-induced cytopathogenicity; format: functional; conditions: Human alphaherpesvirus 2, G; outline: as §3
Human alphaherpesvirus 2 [13] = experiment: Antiviral activity against HSV2 G in human HEL cells assessed as reduction of virus-induced cytopathogenicity; format: functional; conditions: Human alphaherpesvirus 2, G; outline: as §3
[14] = tested on: Vesicular stomatitis virus; experiment: Antiviral activity against in Vesicular stomatitis virus in human E6SM cells assessed as reduction of virus-induced cytopathogenicity; format: functional; outline: as §3
[15] = tested on: Vesicular stomatitis virus; experiment: Antiviral activity against in Vesicular stomatitis virus in human HEL cells assessed as reduction of virus-induced cytopathogenicity; format: functional; outline: as §3
Human alphaherpesvirus 1 [16] = experiment: Antiviral activity against thymidine kinase deficient and acyclovir resistant HSV1 KOS in human E6SM cells assessed as reduction of virus-induced cytopathogenicity; format: functional; conditions: Human alphaherpesvirus 1, KOS; outline: as §3
Human alphaherpesvirus 1 [17] = experiment: Antiviral activity against thymidine kinase deficient and acyclovir resistant HSV1 KOS in human HEL cells assessed as reduction of virus-induced cytopathogenicity; format: functional; conditions: Human alphaherpesvirus 1, KOS; outline: as §3
Vero = experiment: Cytotoxicity against african green monkey Vero cells; format: cell-based; conditions: chlorocebus sabaeus; outline: as §2
Coxsackievirus B4 [18] = experiment: Antiviral activity against Coxsackie virus B4 in african green monkey Vero cells assessed as reduction of virus-induced cytopathogenicity; format: functional; conditions: Enterovirus B; outline: as §3
Punta Toro virus = experiment: Antiviral activity against Punta Toro virus in african green monkey Vero cells assessed as reduction of virus-induced cytopathogenicity; format: functional; outline: as §3
Human betaherpesvirus 5 [19] = experiment: Antiviral activity against human cytomegalovirus AD169 infected HEL cells assessed as reduction in virus plaque formation; format: functional, organism-based; conditions: Human betaherpesvirus 5, AD169, HEL
Human betaherpesvirus 5 [20] = experiment: Antiviral activity against human cytomegalovirus Davis infected HEL cells assessed as reduction in virus plaque formation; format: functional, organism-based; conditions: Human betaherpesvirus 5, Davis
Human alphaherpesvirus 3 [21] = experiment: Antiviral activity against TK+ VZV OKA infected HEL cells assessed as reduction in virus plaque formation; format: functional, organism-based; conditions: Human alphaherpesvirus 3, OKA
Human alphaherpesvirus 3 [22] = experiment: Antiviral activity against TK- VZV 07/1 infected HEL cells assessed as reduction in virus plaque formation; format: functional, organism-based; conditions: Human alphaherpesvirus 3, 07/1, HEL
[23] = tested on: Mycobacterium tuberculosis; experiment: Antitubercular activity against Mycobacterium tuberculosis H37Rv at 6.25 ug/ml by MABA assay; format: functional
Human respirovirus 3 = experiment: Antiviral activity against Parainfluenza 3 virus in african green monkey Vero cells assessed as reduction of virus-induced cytopathogenicity; format: functional; outline: as §3
[24] = tested on: Mammalian orthoreovirus 1; experiment: Antiviral activity against Reo virus 1 in african green monkey Vero cells assessed as reduction of virus-induced cytopathogenicity; format: functional; outline: as §3
Sindbis virus = experiment: Antiviral activity against Sindbis virus in african green monkey Vero cells assessed as reduction of virus-induced cytopathogenicity; format: functional; outline: as §3
[25] = Cytotoxicity against human HEL cells assessed as reduction of cell growth; format: cell-based
Outline: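 HEL cells; CC50 = compound concentration reducing cell growth by 50%.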

Compound | Activity [1] | IC50 [1] | Activity [2] | IC50 [2] | CC50 [3] | MCC [4] | MIC [5] | MIC (Coxsackievirus B4 [6]) | MIC [7] | MCC [8] | MCC [9] | MIC (Human alphaherpesvirus 1 [10]) | MIC (Human alphaherpesvirus 1 [11]) | MIC (Human alphaherpesvirus 2 [12]) | MIC (Human alphaherpesvirus 2 [13]) | MIC [14] | MIC [15] | MIC (Human alphaherpesvirus 1 [16]) | MIC (Human alphaherpesvirus 1 [17]) | Activity (Vero) | further results
CCn1c(COc2ccc(NC(=S)Nc3ccccc3)cc2)n[nH]c1=S | 26.5% | > 27.2 µg/mL | 25.5% | > 31.4 µg/mL | 31.9 µg/mL (≈ 82.8 µM) | 400 µg/mL | 80 µg/mL (≈ 208 µM) | > 80 µg/mL | > 80 µg/mL | 400 µg/mL | 400 µg/mL | > 80 µg/mL | > 80 µg/mL | > 80 µg/mL | > 80 µg/mL | > 80 µg/mL | > 80 µg/mL | > 80 µg/mL | > 80 µg/mL | >= 80 ug ml-1 | MIC (Coxsackievirus B4 [18]): 48 µg/mL (≈ 125 µM); MIC (Punta Toro virus): > 80 µg/mL; EC50 (Human betaherpesvirus 5 [19]): 41 µg/mL (≈ 106 µM); EC50 (Human betaherpesvirus 5 [20]): 37 µg/mL (≈ 96 µM); EC50 (Human alphaherpesvirus 3 [21]): 29 µg/mL (≈ 75.2 µM); EC50 (Human alphaherpesvirus 3 [22]): 34 µg/mL (≈ 88.2 µM); inhibition at 6.25 µg/mL [23]: 76%; MIC (Human respirovirus 3): > 80 µg/mL; MIC [24]: > 80 µg/mL; MIC (Sindbis virus): > 80 µg/mL; CC50 [25]: > 50 µg/mL
C=CCn1c(COc2ccc(NC(=S)NCC)cc2)n[nH]c1=S | 4% | > 76.5 µg/mL | 2.5% | > 86.2 µg/mL | 90 µg/mL (≈ 258 µM) | 400 µg/mL | > 80 µg/mL | > 80 µg/mL | > 80 µg/mL | > 400 µg/mL | > 400 µg/mL | > 400 µg/mL | > 400 µg/mL | > 400 µg/mL | > 400 µg/mL | > 400 µg/mL | > 400 µg/mL | > 400 µg/mL | > 400 µg/mL | 400 µg/mL | MIC (Coxsackievirus B4 [18]): 80 µg/mL (≈ 229 µM); MIC (Punta Toro virus): > 80 µg/mL; EC50 (Human betaherpesvirus 5 [19]): > 100 µg/mL; EC50 (Human betaherpesvirus 5 [20]): > 100 µg/mL; EC50 (Human alphaherpesvirus 3 [21]): 64 µg/mL (≈ 183 µM); EC50 (Human alphaherpesvirus 3 [22]): 64 µg/mL (≈ 183 µM); Activity [23]: inactive; MIC (Human respirovirus 3): > 80 µg/mL; MIC [24]: > 80 µg/mL; MIC (Sindbis virus): > 80 µg/mL; CC50 [25]: > 50 µg/mL
C=CCn1c(COc2ccc(NC(=S)Nc3ccccc3)cc2)n[nH]c1=S | 19% | > 20.2 µg/mL | 22.5% | > 20.3 µg/mL | 23.2 µg/mL (≈ 58.4 µM) | 80 µg/mL | > 16 µg/mL | > 16 µg/mL | > 16 µg/mL | 400 µg/mL | 400 µg/mL | > 80 µg/mL | > 80 µg/mL | > 80 µg/mL | > 80 µg/mL | 80 µg/mL (≈ 201 µM) | 80 µg/mL (≈ 201 µM) | > 80 µg/mL | > 80 µg/mL | 80 µg/mL | MIC (Coxsackievirus B4 [18]): 16 µg/mL (≈ 40.2 µM); MIC (Punta Toro virus): > 16 µg/mL; EC50 (Human betaherpesvirus 5 [19]): 45 µg/mL (≈ 113 µM); EC50 (Human betaherpesvirus 5 [20]): 45 µg/mL (≈ 113 µM); EC50 (Human alphaherpesvirus 3 [21]): 9.9 µg/mL (≈ 24.9 µM); EC50 (Human alphaherpesvirus 3 [22]): 26.8 µg/mL (≈ 67.4 µM); inhibition at 6.25 µg/mL [23]: 79%; MIC (Human respirovirus 3): > 16 µg/mL; MIC [24]: > 16 µg/mL; MIC (Sindbis virus): > 16 µg/mL; CC50 [25]: 42 µg/mL (≈ 106 µM)
CCNC(=S)Nc1ccc(OCc2n[nH]c(=S)n2C)cc1 | 1.5% | > 107 µg/mL | 2% | > 125 µg/mL | ≥ 107 µg/mL | 400 µg/mL | > 80 µg/mL | > 80 µg/mL | > 80 µg/mL | > 400 µg/mL | > 400 µg/mL | > 400 µg/mL | > 400 µg/mL | 240 µg/mL (≈ 742 µM) | 240 µg/mL (≈ 742 µM) | > 400 µg/mL | > 400 µg/mL | 240 µg/mL (≈ 742 µM) | 240 µg/mL (≈ 742 µM) | 400 µg/mL | MIC (Coxsackievirus B4 [18]): > 80 µg/mL; MIC (Punta Toro virus): > 80 µg/mL; EC50 (Human betaherpesvirus 5 [19]): > 100 µg/mL; EC50 (Human betaherpesvirus 5 [20]): > 100 µg/mL; EC50 (Human alphaherpesvirus 3 [21]): > 100 µg/mL; EC50 (Human alphaherpesvirus 3 [22]): > 100 µg/mL; Activity [23]: inactive; MIC (Human respirovirus 3): > 80 µg/mL; MIC [24]: > 80 µg/mL; MIC (Sindbis virus): > 80 µg/mL; CC50 [25]: > 50 µg/mL
C=CCn1c(COc2ccc(N)cc2)n[nH]c1=S | 3.5% | > 125 µg/mL | 9% | > 125 µg/mL | > 125 µg/mL | > 400 µg/mL | > 400 µg/mL | > 400 µg/mL | > 400 µg/mL | > 400 µg/mL | > 400 µg/mL | > 400 µg/mL | > 400 µg/mL | 240 µg/mL (≈ 915 µM) | 240 µg/mL (≈ 915 µM) | > 400 µg/mL | > 400 µg/mL | > 400 µg/mL | > 400 µg/mL | 400 µg/mL | MIC (Coxsackievirus B4 [18]): > 80 µg/mL; MIC (Punta Toro virus): > 80 µg/mL; EC50 (Human betaherpesvirus 5 [19]): > 100 µg/mL; EC50 (Human betaherpesvirus 5 [20]): > 100 µg/mL; EC50 (Human alphaherpesvirus 3 [21]): > 100 µg/mL; EC50 (Human alphaherpesvirus 3 [22]): > 100 µg/mL; Activity [23]: inactive; MIC (Human respirovirus 3): > 80 µg/mL; MIC [24]: > 80 µg/mL; MIC (Sindbis virus): > 80 µg/mL; CC50 [25]: > 50 µg/mL
